Source: PubChem
Shown are actives, neighbours in structure and some others; about 1.9% of the full set was active somewhere.
697 NFkB inh – lowers PMA/ionomycin-induced NF-kB signal in 697 B cells. 697 B-cell NF-kB luciferase reporter, 16 h. AID 435022. 330,000 tested, 0.33% active. inhibition, % at 4 µM; in the data active = inhibition above about 35%
APP 5UTR inh – APP translation inhibition | inhibition, % at 2 µM | 190,000 tested, 0.82% active | AID 1285 | SH-SY5Y APP 5'UTR-luciferase reporter, luminescence;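 active = inhibition above a set limit, derived from the sample mean plus 3 SD, cut at about 45% in these data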
aSyn UTR inh – MLPCN primary screen, SNCA 5' untranslated region | alpha-synuclein 5'UTR reporter, inhibitor activity | 300,000 tested, 0.82% active | AID 1813 | inhibition, % (tested at 7.5 µM); in the data active = inhibition above about 60%;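 also: H4 neuroglioblastoma cells stably carrying SNCA 5'UTR luciferase fusion; 0% = DMSO wells and 100% = positive control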
TAG inh – reduces triacylglycerol accumulation in H9c2 cells; Nile Red lipid (TAG) fluorescence; cells loaded with 200 µM oleic acid; 230,000 tested, 0.66% active; inhibition, % at 12.5 µM; AID 651582;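 active = pattern-corrected inhibition of lipid staining of at least 50% with the nuclear-stain viability signal not falling by more than 50%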;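 also: 0% = DMSO wells and 100% = triacsin C control wells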
Hep lipid drop – hepatic lipid droplet formation modulation. AML12 mouse hepatocytes, oleate lipid droplets, BODIPY imaging. inhibition, % at 6.5 µM. 240,000 tested, 0.4% active. AID 1656;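 active = lipid droplet intensity inhibited by at least 50%, with more than 500 cells counted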
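Test system: AML12 hepatocytes (mouse); reagent: oleate loading, 100 µM; dosing: one dose, 6.5 µM compound; incubation: overnight exposure; signal: fluorescence imaging, 20x objective, two fields per well; read-out basis: % inhibition of corrected integrated BODIPY droplet signal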
Jurkat NFkB inh – inhibitors of the PMA/ionomycin-induced NF-kB reporter in Jurkat cells; PMA/ionomycin-induced NF-kB luciferase reporter, luminescence; AID 435003; 330,000 tested, 0.53% active; inhibition, % at 4 µM; in the data active = inhibition above about 50%
Jurkat NFkB conf – inhibitors of the PMA/ionomycin-induced NF-kB reporter in Jurkat cells, retest | shares compounds with Jurkat NFkB inh | Jurkat NF-kB luciferase, 16 h | inhibition, % at 4 µM | 2,700 tested, 27% active;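 active = inhibition reaching about 45% at 4 µM in either replicate, limit read from the data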;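 also: plate controls were PMA/ionomycin stimulated DMSO wells for no effect and unstimulated DMSO wells for full effect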
697 NFkB conf – inhibitors of the PMA/ionomycin-induced NF-kB reporter in 697 B cells, retest. AID 449746. shares compounds with 697 NFkB inh. 2,000 tested, 35% active. inhibition, % at 4 µM. 697 B-cell NF-kB luciferase, 16 h; in the data active = inhibition mostly above about 28%, no sharp cut-off; inactive = mostly below about 22%
Active calls of the source: *; i = inactive; ? = inconclusive; / = no result shown.

SMILES | 697 NFkB inh | APP 5UTR inh | aSyn UTR inh | TAG inh | Hep lipid drop | Jurkat NFkB inh | Jurkat NFkB conf | 697 NFkB conf
CCCCc1ccc(-c2ccc(C)cc2O)nc1 | -317.4 | -203.4 | 84.4* | -2.5 | / | -150.5 | -129.4 | -253.0
COc1ccc(CN(C)c2ccc(S(=O)(=O)N3CCN(C)CC3)cc2[N+](=O)[O-])cc1OC | 87.3* | / | / | -23.0 | / | 68.2* | 74.7* | 97.2*
C/C(=N\Nc1cc(N2CCCCC2)nc(C)n1)c1ccc(Br)cc1 | -49.7 | / | -3.7 | 13.2 | -11.2 | 14.0 | / | /
NC(=O)c1cc([N+](=O)[O-])ccc1NCc1ccc(C(=O)O)cc1 | -3.8 | / | / | -2.5 | / | -2.6 | / | /
Cc1occc1C(=O)NNC(=O)c1ccccc1F | -22.0 | -22.4 | -81.6 | 2.3 | 3.3 | -3.5 | / | /
CCCN(CCC)c1ncnc2c1cnn2-c1ccc(OC)cc1 | -348.6 | -136.8 | -77.0 | / | -2.7 | -160.9 | -103.4 | -363.4
O=C(CCN1C(=O)/C(=C/c2ccccc2Cl)SC1=S)Nc1ccccc1C(=O)O | -5.3 | / | -2.6 | / | -9.5 | -6.1 | / | /
Cc1ccc(-c2csc(NC(=O)C3CCN(S(=O)(=O)c4cccs4)CC3)n2)cc1 | 62.4* | 19.1 | -8.3 | / | -0.5 | 63.0* | 73.3* | 67.2*
CCCNC(=O)c1ccc2c(=O)c(O)c(C)[nH]c2c1 | 11.8 | / | 23.3 | -9.8 | / | 8.3 | / | /
O=C(/C=C/c1ccccc1)CCN1CCCCC1 | / | / | / | 15.0 | / | / | / | /
Cc1ccc(-n2nc3ccc(NC(=O)C(C)C)cc3n2)cc1 | -261.6 | -193.6 | -137.0 | / | 19.5 | -167.3 | -141.1 | -395.5
O=S(=O)(NCC1CCCO1)c1ccc(-c2ccc(S(=O)(=O)NCC3CCCO3)cc2)cc1 (stereo unspecified) | 47.8* | 6.3 | -21.9 | -37.5 | -17.5 | 70.3* | 69.3* | 82.7*
Cc1ccc(NC2CC(C)NC(=S)N2)cc1 (stereo unspecified) | 10.2 | / | -44.6 | 6.2 | -9.9 | 16.8 | / | /
O=C(COC(=O)c1ccc[nH]c1=O)Nc1ccc(N2CCCCC2)cc1 | 78.7* | / | / | 16.0 | / | 51.0* | 69.7* | 79.8*
O=C(c1cc(-c2ccc(Cl)cc2)on1)N1CCCCCC1 | -141.5 | / | -147.7 | / | -18.3 | -169.3 | -156.6 | /
CC1=C(C(=O)Nc2ccc(C(=O)NCCCN3CCCCC3C)cc2)SCCO1 (stereo unspecified) | / | / | / | 20.1 | / | / | / | /
O=C(Nc1ccc(S(=O)(=O)N2CCOCC2)cc1)c1ccc(Cl)c([N+](=O)[O-])c1 | / | / | / | -3.6 | / | / | / | /
Cc1c(C(=O)Nc2cccc([N+](=O)[O-])c2)csc1-c1ccccc1 | i | -194.4 | -130.3 | / | / | -419.3 | -193.4 | i
CCN1CCN(c2cc(C)c3cc(NC(=O)c4ccncc4)ccc3n2)CC1 | -4.2 | -1.3 | -26.6 | 5.8 | / | -5.0 | / | /
O=C(Nc1ncccc1O)c1ccc2c(c1)OCCO2 | -290.3 | / | -222.2 | -31.0 | / | -59.9 | / | -185.4
CCCCNC1=CC(=O)C(=O)c2ccccc21 | 14.1 | 11.4 | 40.2 | 23.6 | 3.7 | -3.3 | / | /
COc1cccc(NC(=O)Nc2nc(-c3ccc(OC)c(OC)c3)cs2)c1 | 56.4* | / | 40.8 | / | -8.3 | 89.5* | 14.2 | 3.0
Cn1c(O)c(C=NCCCCCC(=O)O)c(=O)n(C)c1=O | / | / | / | -15.8 | / | / | / | /
COc1cccc2c1C(=O)c1c(O)c3c(c(O)c1C2=O)C[C@@](O)(C(=O)CO)C[C@@H]3O[C@H]1C[C@H](N)[C@H](O)[C@H](C)O1 | 93.6* | 94.6* | 109.3* | 45.9 | ? | 90.4* | 88.7* | 76.8*
O=C(O)c1ccccc1NC(=O)C1CCCO1 (stereo unspecified) | -5.5 | -13.2 | 14.2 | / | 16.7 | 12.1 | / | /
SMILES | 697 NFkB inh | APP 5UTR inh | aSyn UTR inh | TAG inh | Hep lipid drop | Jurkat NFkB inh | Jurkat NFkB conf | 697 NFkB conf
O=C(Cc1ccccc1)Nc1ccccc1C(=O)N1CCCCCC1 | 11.1 | 3.4 | 14.1 | / | 0.7 | 4.6 | / | /
CCOc1cc(/C=N/N=C(N)N)ccc1OCc1ccc(Cl)cc1 | / | 26.6 | -32.2 | / | 3.1 | / | / | /
CN(C)C(=O)c1ccc(-n2cnc3ccccc3c2=O)cc1 | -2.9 | 6.8 | -18.0 | -19.0 | 5.3 | -12.0 | / | /
Cc1ccc(Nc2nc(N)c3ccccc3n2)cc1Cl | -320.8 | / | -5.4 | / | -1.9 | -166.9 | -120.5 | -371.7
FC(F)(F)c1nnc2c(Sc3ccccc3)nc3ccc(Cl)cc3n12 | 67.5* | 15.4 | -6.6 | / | / | 84.7* | -16.9 | 13.9
O=C(O)c1cccc(COc2ccccc2Cl)c1 | 67.0* | / | 103.3* | / | -9.2 | 81.9* | 78.4* | 42.8*
COc1ccccc1N1CCN(c2ccc3ccccc3n2)CC1 | -310.5 | / | -53.3 | / | -13.9 | -156.7 | -98.7 | -257.5
CCOC(=O)c1ccc(S(=O)(=O)N2CCN(C(=O)c3cccc(S(=O)(=O)N4CC(C)OC(C)C4)c3)CC2)cc1 (stereo unspecified) | / | / | / | 6.3 | / | / | / | /
CC1(C)Cc2c(cnn2-c2ccc(F)cc2)C(NC(=O)C2=CC(=O)CC(C)(C)O2)C1 (stereo unspecified) | / | / | / | -8.7 | / | / | / | /
CC(C)(C)c1ccc(C(=O)N2CCCCCC2=O)cc1 | 71.1* | 56.9* | 90.7* | -13.1 | -7.9 | 53.6* | 66.8* | 66.3*
CCCC(=O)c1c[nH]c(C(=O)NCCc2ccccn2)c1 | -56.6 | 3.3 | -35.8 | -3.4 | / | -27.9 | / | /
Cc1ccc(C2=NN(S(C)(=O)=O)C(c3ccc4c(c3)OCO4)C2)cc1 (stereo unspecified) | -258.7 | -139.4 | -265.1 | / | -1.2 | -174.7 | -111.2 | -276.2
CCOC(CNC(=O)c1ccc2nc(N3CCC(C)CC3)sc2c1)OCC | -282.5 | -116.1 | -179.6 | 5.2 | 0.0 | 6.5 | / | -178.3
CC(C)C(=O)Nc1ccc2nn(-c3ccc(F)cc3)nc2c1 | -415.1 | / | -71.1 | 10.8 | 4.6 | -227.3 | -110.2 | -353.9
CCOC(=O)c1ccc(NC(=O)C2CC3CCC2C3)cc1 (stereo unspecified) | -164.4 | / | -128.2 | 18.4 | / | -153.9 | -115.7 | /
CC(C)Cc1cc(C(C)(C)C)ccc1OC(=S)N(C)C | 40.1* | / | 4.1 | 14.6 | -4.4 | 51.2* | 60.5* | 33.3*
O=C(Nc1nc(-c2ccccc2)cs1)C1CCCN(S(=O)(=O)c2ccccc2)C1 (stereo unspecified) | -72.0 | 2.6 | 17.3 | / | / | 11.7 | / | /
CCCCOC(=O)c1ccc(NC(=S)NC(=O)c2c(Br)c(C)nn2C)cc1 | -4.1 | -3.7 | -22.4 | / | -17.4 | 8.1 | / | /
COc1cc(C(=O)Nc2nc3ccccc3[nH]2)ccc1OC(F)F | -155.7 | / | -233.3 | -8.3 | -6.1 | -95.2 | / | /
COc1ncnc2c1ncn2CCCNCc1ccc(C)o1 | / | / | / | -0.5 | / | / | / | /
Cc1nc2ccccn2c1C(=O)/C=C/c1cccc([N+](=O)[O-])c1 | 39.8* | 13.3 | 0.9 | 34.1 | -4.5 | 50.8* | 18.7 | 40.6*
O=c1[nH]c2ccc(S(=O)(=O)Nc3ccc(Cl)cc3)cc2[nH]1 | -7.8 | / | 11.1 | -0.8 | -0.5 | 1.9 | / | /
O=[N+]([O-])c1ccc2nc(-c3ccc(Cl)cc3)n(OCc3ccccc3)c2c1 | -240.5 | / | -243.1 | / | / | -199.0 | -88.7 | /
O=C(Nc1nc(-c2ccc(F)c(F)c2)cs1)c1ccc(OCC2CCCO2)cc1 (stereo unspecified) | 50.2* | -24.4 | 17.0 | / | -15.3 | 58.4* | 63.0* | 32.8*
COc1cc([N+](=O)[O-])ccc1N/C=C/C(=O)c1cccs1 | -266.8 | -136.2 | 21.4 | / | / | -187.6 | -71.9 | -168.9
